Shown are actives, neighbours in structure and some others; about 12% of the full set was active somewhere.
CHOP inh: CHOP inhibition in unfolded protein response; CHO-K1 CHOP-promoter luciferase, tunicamycin-induced, 15-18 h; inhibition, % at 10 µM; 220,000 compounds, 3.8% hits; AID 2732;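 active = compounds that reduced the stress-induced luciferase reporter signal by more than about 70% of percent inhibition, limit read from the data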;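 also: 0% = tunicamycin plus vehicle and 100% = wells without tunicamycin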
Lmaj promast: reduces viability of Leishmania major promastigotes; resazurin fluorescence viability; inhibition, % at 10 µM; 200,000 compounds, 9% hits; AID 1063; in the data active = inhibition above about 50%;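 also: promastigotes grown with compound for 44 hours at 28 °C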
Autophagy HCS: alters autophagy in cells; MEF GFP-LC3 puncta imaging; test concentration mostly 10 µM; calls only at 10 µM (by protocol); 190,000 compounds, 0.98% hits; AID 463193;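 active = percentage of spot-positive cells more than 3 SD above its plate mean, without a fluorescence outlier flag or 80% toxicity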;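 also: spot-positive cell cutoff set from DMSO-treated cells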
Dynein transport: dynein cargo transport inhibition | AID 1381 | 3617.4 mouse cells, GR-EGFP nuclear translocation imaging; test concentration mostly 20 µM; stimulated with dexamethasone, 1 µM; stronger effect = lower value | 220,000 compounds, 0.47% hits | z-score, hits read low;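 active = plate z-score of nuclear minus cytoplasmic receptor signal below a set negative limit, without overly bright fluorescence or cell loss, cut at about -3.5 in these data, passing the limit was not always enough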;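 also: z-score of nuclear minus cytoplasmic ring GR-EGFP intensity difference per well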
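Buffer or medium: tetracycline-free induction medium containing charcoal-stripped FBS / Reagent: dexamethasone agonist, 1.0 µM final, for 30 min / Technique: automated 10x imaging of fixed Hoechst-stained cells / Times: induction 48 h, compound 1 h, agonist 30 min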
b-catenin transl: modulators of beta-catenin nuclear translocation | HeLa beta-catenin nuclear translocation, immunofluorescence imaging | nuclear translocation activity, % at 5 µM | 190,000 compounds, 0.3% hits;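 active = nuclear translocation activity above 50% at 5 µM, with a well cell count of 50 or more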;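 also: per-cell ratio of nuclear to cytoplasmic median beta-catenin stain intensity; plate controls were DMSO negative control for no effect and GSK-3 inhibitor IX positive control for full effect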
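test system = HeLa cells, endogenous beta-catenin | dosing = single 5 µM dose plus 0.02–20 µM confirmation series | times = compound treatment 24 h, 37°C, 5% CO2 | technique = beta-catenin immunofluorescence imaging with DAPI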
MT stabilize HCS: microtubule stabilizers in HeLa cells; HeLa tubulin immunostaining HCS, 24 h; share of cells brighter than vehicle mean+2SD; % tubulin-high responders, % at 10 µM; 200,000 compounds, 0.83% hits;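 active = plate Z-score above 3 for both tubulin-high and condensed-nucleus cell shares, with cell loss under 80%, at 10 µM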;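 also: anti alpha tubulin signal scored within the nucleus-defined area of each cell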
Numbers without * were called inactive.

Results for Cc1ccccc1Cn1c(=N)n(CC(O)c2ccco2)c2ccccc21 (centres undefined) ?
CHOP inh: 60; Lmaj promast: 78*; Autophagy HCS: inactive; Dynein transport: -0.56; b-catenin transl: 0; MT stabilize HCS: 2

What do the screens show for `CSCC[C@H](NC(=O)C1CCN(S(=O)(=O)c2ccc(C)cc2)CC1)C(=O)NC1CCS(=O)(=O)C1` (some centres undefined)?
CHOP inh: -29; Lmaj promast: -4; Autophagy HCS: inactive; Dynein transport: -0.22; b-catenin transl: -2; MT stabilize HCS: 3

How did Cc1cccc(CSc2ncnc3ccccc23)c1 do in these assays?
CHOP inh: 73*; Lmaj promast: -6; Autophagy HCS: inactive; Dynein transport: -0.34; b-catenin transl: 0; MT stabilize HCS: 2

What do the screens show for `CC(C)c1nnc(NC(=O)C2CCN(S(=O)(=O)c3ccc(-n4cnnn4)cc3)CC2)s1`?
CHOP inh: 6; Lmaj promast: -8; Autophagy HCS: inactive; Dynein transport: -0.23; b-catenin transl: -5; MT stabilize HCS: 3

How did CCOC(=O)c1c(NC(=O)CSc2nnc(-c3c[nH]c4ccccc34)n2CC)sc2c1CCCC2 do in these assays?
CHOP inh: 15; Lmaj promast: 55*; Autophagy HCS: inactive; Dynein transport: -0.11; b-catenin transl: -1; MT stabilize HCS: 5

Results for N#Cc1nc(COc2ccc(Br)cc2)oc1N1CCN(Cc2ccccc2)CC1 ?
CHOP inh: 74*; Lmaj promast: 5; Autophagy HCS: inactive; Dynein transport: -0.84; b-catenin transl: 0; MT stabilize HCS: 5

What do the screens show for `COc1ccc(Cn2c(=S)[nH]c3ccccc32)cc1`?
CHOP inh: 15; Lmaj promast: -1; Autophagy HCS: inactive; Dynein transport: 0.45; b-catenin transl: 0; MT stabilize HCS: 3

How did CNC(=O)N(C1=NCCCCC1)c1ccc(Br)cc1 do in these assays?
CHOP inh: 28; Lmaj promast: -4; Autophagy HCS: inactive; Dynein transport: -0.41; b-catenin transl: 0; MT stabilize HCS: 2

What do the screens show for `COc1cc(OC)c(OC)cc1/C=C/C(=O)c1ccc(NS(=O)(=O)c2ccc(C)cc2)cc1`?
CHOP inh: -1; Lmaj promast: 62*; Autophagy HCS: inactive; Dynein transport: -0.4; b-catenin transl: -1; MT stabilize HCS: 3

What do the screens show for `COC(=O)c1cc(C(=O)c2ccc(Cl)cc2)n2c(=O)/c(=C\N(C)C)sc12`?
CHOP inh: 11; Lmaj promast: 9; Autophagy HCS: active; Dynein transport: -0.34; b-catenin transl: 6; MT stabilize HCS: 3

How did COc1ccc(Nc2nc(NCC3CCCO3)c3ccccc3n2)c(OC)c1 (centres undefined) do in these assays?
CHOP inh: 26; Lmaj promast: 100*; Autophagy HCS: inactive; Dynein transport: -0.47; b-catenin transl: 0; MT stabilize HCS: 4

What do the screens show for `Cc1cccc(NC(=O)NC2CC3CCC(C2)N3Cc2ccco2)c1` (centres undefined)?
CHOP inh: -8; Lmaj promast: 8; Autophagy HCS: inactive; Dynein transport: -0.97; b-catenin transl: 0; MT stabilize HCS: 2

Results for O=C(Oc1c(-c2ccccc2)oc2ccccc2c1=O)c1ccccc1 ?
CHOP inh: 47; Lmaj promast: -11; Autophagy HCS: inactive; Dynein transport: 0.41; b-catenin transl: -2; MT stabilize HCS: 3

Results for Fc1ccccc1-c1nc(NCc2ccco2)c2ccccc2n1 ?
CHOP inh: 14; Lmaj promast: 53*; Autophagy HCS: inactive; Dynein transport: -0.77; b-catenin transl: -1; MT stabilize HCS: 2

What do the screens show for `COCCCNC(=O)c1cc2c(=O)n(C)c3ccccc3c2n1C`?
CHOP inh: -8; Lmaj promast: 0; Autophagy HCS: inactive; Dynein transport: -0.41; MT stabilize HCS: 13*
